Rows were chosen to be rich in hits. Some 2.3% of all compounds tested hit in one or more screens of this group.
TRPC6 act – mouse TRPC6 channel activators, primary screen, cell-based, HEK293, membrane potential dye; B-score at 10 µM; hit rate 0.13% among 310,000; HEK293-TRPC6 membrane potential dye fluorescence; stronger effect = higher value; Short transient receptor potential channel 6 (Mus musculus), Q61143;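 active means B-score of the integrated fluorescence ratio above library mean plus 3 SD, and starting fluorescence ratio within library mean plus 5 SD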;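 further: higher score means more depolarization so channel activation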
TRPC6 inhibitor – mouse TRPC6 channel inhibitors, primary screen, cell-based, HEK293, membrane potential dye; Short transient receptor potential channel 6 (Mus musculus), Q61143; ACh-evoked depolarization; stronger effect = lower value; B-score at 10 µM; AID 2553, 2010; hit rate 1.1% among 310,000;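 active means B-score under library mean minus 3 SD, initial fluorescence not abnormally high, positive integrated signal ratio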;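 further: B-score derived from integrated fluorescence ratio over the kinetic read; more negative B-score means stronger inhibition of depolarization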
TRPC4 agonist – activators of mouse TRPC4 channel, primary screen, Fluo4 calcium, HEK293 TRPC4beta/mu-opioid cells | B-score at 10 µM | Fluo4 calcium fluorescence; stronger effect = higher value | Short transient receptor potential channel 4 (Mus musculus), Q9QUQ5 | hit rate 0.49% among 310,000 | AID 2237, 2010;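 active means B-score above 5 SD of library B-scores, and initial fluorescence ratio not above library mean plus 5 SD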;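 further: positive B-score marks a calcium rise read as TRPC4 activation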
Target sequence (Q9QUQ5 whole entry, looked up): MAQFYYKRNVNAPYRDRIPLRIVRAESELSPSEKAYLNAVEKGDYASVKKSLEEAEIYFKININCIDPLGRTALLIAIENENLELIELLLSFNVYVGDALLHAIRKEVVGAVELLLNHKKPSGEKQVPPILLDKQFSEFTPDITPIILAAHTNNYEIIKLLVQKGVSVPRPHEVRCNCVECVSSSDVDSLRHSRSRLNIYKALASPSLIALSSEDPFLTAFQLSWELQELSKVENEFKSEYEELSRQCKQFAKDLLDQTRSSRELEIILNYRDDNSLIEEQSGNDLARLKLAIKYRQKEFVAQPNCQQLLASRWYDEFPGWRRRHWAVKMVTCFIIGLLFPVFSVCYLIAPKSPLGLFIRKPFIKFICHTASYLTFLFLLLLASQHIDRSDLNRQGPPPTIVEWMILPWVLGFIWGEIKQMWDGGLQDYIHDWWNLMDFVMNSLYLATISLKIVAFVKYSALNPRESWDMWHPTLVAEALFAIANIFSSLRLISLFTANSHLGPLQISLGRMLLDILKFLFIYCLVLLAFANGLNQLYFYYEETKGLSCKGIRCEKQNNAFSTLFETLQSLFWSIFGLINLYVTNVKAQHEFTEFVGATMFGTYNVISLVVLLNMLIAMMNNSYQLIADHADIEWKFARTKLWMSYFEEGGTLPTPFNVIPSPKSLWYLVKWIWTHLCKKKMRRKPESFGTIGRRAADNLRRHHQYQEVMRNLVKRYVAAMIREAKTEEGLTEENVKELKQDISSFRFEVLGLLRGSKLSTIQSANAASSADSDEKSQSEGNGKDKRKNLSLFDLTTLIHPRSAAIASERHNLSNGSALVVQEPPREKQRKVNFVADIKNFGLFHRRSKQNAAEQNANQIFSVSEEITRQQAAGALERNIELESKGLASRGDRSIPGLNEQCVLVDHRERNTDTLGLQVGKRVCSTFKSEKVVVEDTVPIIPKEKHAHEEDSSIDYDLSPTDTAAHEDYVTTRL
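Test system: HEK293 cells stably co-expressing mouse TRPC4beta and mu-opioid receptor | Schedule: Fluo4 dye loading 45 min at room temperature, 110 s recording | Measured by: Kinetic Fluo4 calcium fluorescence, 5 s baseline at 1 Hz | Evaluation: B score of integrated ratio | Controls: Buffer (low) and maximal DAMGO (high)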
TRPC4 potent – positive allosteric modulators of TRPC4, primary screen, cell-based, mouse TRPC4beta, HEK293 mu-opioid, Fluo-4 calcium | Short transient receptor potential channel 4 (Mus musculus), Q9QUQ5 | DAMGO EC20, Fluo-4 Ca2+ flux; stronger effect = higher value | B-score at 10 µM | hit rate 0.42% among 310,000 | AID 2227, 2009;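 active means B-score of calcium response area above 5 SD of library B-scores, with initial fluorescence ratio within 5 SD of library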;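 further: B-score of integrated fluorescence ratio over time as area under calcium response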
TRPC4 inh – inhibitors of mouse TRPC4 channel, primary screen, Fluo4 calcium, HEK293 TRPC4beta/mu-opioid cells | Short transient receptor potential channel 4 (Mus musculus), Q9QUQ5 | DAMGO-evoked Fluo4 calcium flux; stronger effect = lower value | B-score at 10 µM | hit rate 0.39% among 300,000 | AID 2247, 2010;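 active means B-score over 3 SD under the library average, no early fluorescence shift, positive overall ratio signal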
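Assay system – HEK293 line stably carrying TRPC4beta and mu-opioid receptor · Doses – single dose · Detection – Fluo4 calcium-dye fluorescence, kinetic read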
TRPC4 spec 2 – second check of whether TRPC6 inhibitors also affect mouse TRPC4. hit rate 42% among 920. shares compounds with TRPC6 inhibitor. HEK293 TRPC4/MOR, membrane potential dye fluorescence; channel activated by saturating DAMGO dose. inhibition, % at 10 µM. AID 2776;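 active means compounds whose fluorescence signal differed from control wells by over 3 SD, either direction, in both duplicate plates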
TRPC4 spec – mouse TRPC4 modulation by TRPC6 hits, confirmation, selectivity assay for TRPC6 inhibitor project, cell-based, HEK293 TRPC4/mu-opioid, membrane potential dye; shares compounds with TRPC6 inhibitor; membrane potential fluorescence; activity change, negative = inhibition, % at 10 µM; hit rate 61% among 920; AID 2777, 2010;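 active means rise or fall in signal beyond 3 SD of buffer-only wells in both replicate plates, either sign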;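 further: integrated kinetic ratio of fluorescence range over baseline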
HEK293 MPD ctr 2-1 – nonspecific membrane potential effects, parental HEK293, confirmation, counter-screen for TRPC6 inhibitor project, cell-based, second counter screen. shares compounds with TRPC6 inhibitor. parental HEK293 membrane potential dye fluorescence; maximal acetylcholine challenge after compound addition. signal change vs control, % at 10 µM. hit rate 31% among 920;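 active means membrane potential signal moving either way by over 3 SD of the maximum-effect control, in both duplicate plates, meaning non-specific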
HEK293 MPD ctr-1 – membrane potential modulation in parental HEK293, confirmation, counter-screen for TRPC6 inhibitor project, cell-based; parental HEK293 membrane potential dye fluorescence; shares compounds with TRPC6 inhibitor; AID 2780, 2010; hit rate 60% among 920; membrane potential signal change, % at 10 µM;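 active means membrane potential signal shifting up or down by more than 3 SD of buffer-only wells, on both duplicate plates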
HEK293 MPD ctr-2 – parental HEK293 membrane potential modulation, confirmation, counter-screen for TRPC6 modulator project, cell-based; shares compounds with TRPC6 inhibitor; membrane potential signal change, % at 10 µM; membrane potential dye fluorescence; AID 488924, 2010; hit rate 51% among 2,400;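 active means membrane potential signal moves up or down beyond 5 SD from buffer-only wells, on both duplicate plates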
HEK293 MPD ctr 2-2 – second check of TRPC6 modulator effects in parental HEK293 cells; shares compounds with TRPC6 inhibitor; membrane potential dye fluorescence; after compound, maximal acetylcholine stimulation; inhibition, % at 10 µM; hit rate 14% among 2,400; AID 488926;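 active means membrane potential signal drops by more than 5 SD from the mean control signal, in both duplicate plates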;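 further: plate controls were acetylcholine ECmax control wells for no effect and buffer only wells for full effect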
TRPC4 ctr mod – TRPC4 modulation by TRPC6 hit compounds, confirmation, selectivity assay for TRPC6 modulator project, cell-based, HEK293 TRPC4/mu-opioid, membrane potential dye, mouse. shares compounds with TRPC6 inhibitor. membrane potential fluorescence. percent change from control (negative = decrease, positive = increase), % at 10 µM. hit rate 69% among 2,400;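 active means membrane potential signal moved up or down beyond 5 SD of buffer control wells, in both duplicate plates, actives on both sides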;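 further: plate controls were assay buffer wells for no effect and DAMGO maximal-effect wells for full effect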
TRPC4/MOR inh 2 – mouse TRPC4 off-target activity of TRPC6 modulators, second screen; shares compounds with TRPC6 inhibitor; HEK293 TRPC4/mu-opioid, membrane potential dye fluorescence; stimulated with maximal-effect DAMGO; inhibition, % at 10 µM; hit rate 55% among 2,400; AID 488928;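 active means drop in membrane potential signal beyond 5 SD of the control wells in both duplicate plates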;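 further: TRPC4 counter screen for TRPC6 hits run under conditions tuned for TRPC6 not TRPC4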
TRPC6 inh conf – mouse TRPC6 channel inhibitors, confirmation, HEK293 cells, membrane potential dye, duplicate; inhibition, % at 10 µM; hit rate 43% among 3,300; ACh-evoked depolarization; shares compounds with TRPC6 inhibitor;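 active means fluorescence ratio falls more than 5 SD below the full-stimulation control mean, in both duplicate runs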;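 further: integrated fluorescence ratio of peak minus minimum over baseline after agonist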
TRPC6 act conf – mouse TRPC6 channel activators, confirmation, HEK293 cells, membrane potential dye, duplicate; hit rate 11% among 2,800; HEK293-TRPC6 membrane potential dye fluorescence, FDSS; shares compounds with TRPC6 inhibitor; activation, % at 10 µM;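 active means ratio signal rise beyond 5 SD above unstimulated control wells' mean, seen in both duplicate runs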;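 further: plate controls were buffer EC0 wells for no effect and acetylcholine ECmax response for full effect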
* = called active by the depositor; i = inactive; . = no result shown; + = active, no number.

SMILES	TRPC6 act	TRPC6 inhibitor	TRPC4 agonist	TRPC4 potent	TRPC4 inh	HEK293 MPD ctr-2	HEK293 MPD ctr 2-2	TRPC4 ctr mod	TRPC4/MOR inh 2	TRPC6 inh conf	TRPC6 act conf	others
Cc1ccc(C(=O)Nc2cccc(N(C)S(C)(=O)=O)c2)cc1S(=O)(=O)Nc1ccccc1	i	-7.7*	i	i	i	.	.	.	.	i	i	TRPC4 spec 2=i;TRPC4 spec=i;HEK293 MPD ctr 2-1=i;HEK293 MPD ctr-1=i
CCCCOCCCN1CC(=O)N2[C@@H](Cc3c([nH]c4ccccc34)C2(C)C)C1=O	i	i	i	i	i	.	.	.	.	.	.
COC(=O)c1[nH]c2ccc(C)cc2c1NC(=O)C(C)N1CCN(C2CCCCC2)CC1 (stereo unspecified)	i	i	i	i	i	.	.	.	.	.	.
Nc1cnc(Nc2ccc(Br)cc2)nc1N	i	i	i	i	i	.	.	.	.	.	.
Cc1cc(Oc2ccc(-c3ccccc3)cc2)nc(N2CCOCC2)n1	i	i	i	i	i	.	.	.	.	.	.
Oc1ccc(-c2[nH]ncc2-c2ccc(Cl)cc2)c(O)c1	i	-7.4*	i	i	i	-74%*	i	-22%*	79%*	46%*	i
Cc1c(C)n(CCCN(C)C)c2ncnc(Nc3ccc(F)cc3)c12	i	-6.3*	i	i	i	-144%*	i	-30%*	38%*	40%*	i
Cc1c(C(=O)OC(C)CCN(C)C)oc2ccccc12 (stereo unspecified)	i	-9.7*	i	i	i	.	.	.	.	i	.	TRPC4 spec 2=i;TRPC4 spec=7.3%*;HEK293 MPD ctr 2-1=i;HEK293 MPD ctr-1=11%*
COC(=O)c1ccc(N2CCN(C)CC2)c(NC(=O)c2cccnc2)c1	i	-8.5*	50*	i	i	-444%*	84%*	-76%*	56%*	55%*	i
CC(=O)Nc1ccc(S(=O)(=O)N2CCCN(S(=O)(=O)c3ccc(C)cc3)CC2)cc1	i	-7.4*	i	i	i	.	.	.	.	i	i	TRPC4 spec 2=i;TRPC4 spec=i;HEK293 MPD ctr 2-1=i;HEK293 MPD ctr-1=i
CCn1cc(Br)c(C(=O)NCc2ccco2)n1	i	-5.8*	i	i	i	i	i	i	i	i	i
Cc1cc(N2CCN(C(=O)c3ccco3)CC2)c2ccccc2n1	i	-6.4*	i	i	i	-168%*	i	-29%*	28%*	i	i
Cc1ccc(C)c(CNS(=O)(=O)c2c(C)[nH]c(C)c2C(=O)N2CCCCC2)c1	i	i	i	i	i	.	.	.	.	.	.
CCOC(=O)c1cn(CC2CC2)c2cc(F)c(F)cc2c1=O	i	-5.4*	i	i	i	-276%*	i	-48%*	59%*	53%*	i
COc1cccc(NC(=O)c2cc([N+](=O)[O-])ccc2N2CCN(C)CC2)c1	i	i	i	i	i	.	.	.	.	.	.
Cc1cc(Cl)c2oc(C(=O)N(C)CCc3cnn(C)c3)c(C)c2c1	i	i	i	i	i	.	.	.	.	.	.
O=C(COc1ccc2c(-c3ccccc3)cc(=O)oc2c1)Nc1cccnc1	i	i	i	i	i	.	.	.	.	.	.
COc1ccccc1C(=O)NCC(c1cccnc1)N(C)C (stereo unspecified)	i	i	i	i	i	.	.	.	.	.	.
O/C(=C\c1nc2ccccc2nc1/C=C(\O)c1ccccc1)c1ccccc1	13*	i	i	i	i	268%*	i	i	i	i	i
CC(C)COc1cccc(C(=O)Nc2ccc(N3CCOCC3)cc2N2CCOCC2)c1	i	i	i	i	i	.	.	.	.	.	.
C/C(=N\N(c1ccccc1)c1ccccc1)c1ccc(O)cc1	i	i	i	i	i	.	.	.	.	.	.
CC(C)(C)c1ccc(C(=O)OCCN2CCCCC2)cc1	13*	i	i	i	i	128%*	i	26%*	56%*	i	66%*
O=C(CSc1nc(C(F)(F)F)cc(=O)[nH]1)Nc1nccs1	i	i	i	i	i	.	.	.	.	.	.

Screening data as filed in PubChem BioAssay.
